Assays:
Gamma-secretase = assay: Inhibition of gamma secretase-mediated amyloid beta42 production in HEK293 cells; assay type: cell-based, Homo sapiens
In short: (§1)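 HEK293 cells stably transfected with APP (Swedish plus London mutations, pcDNA3.1) treated with compound for 5 h; Aβ in conditioned medium read by MSD sandwich immunoassay: Aβ42 with TAG-G2-11/biotin-4G8, Aβ40 with TAG-G2-10/biotin-4G8, total Aβ with TAG-W02/biotin-4G8. IC50 from Aβ42; ratio is total Aβ over Aβ42.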

[1] = Selectivity ratio of total amyloid beta to amyloid beta 42; in short: as §1
[2] = AUC (0 to 6 hrs) in rat at 10 mg/kg, po; assay type: ADME, organism-based; parameters: time < 6 hr, dose 10 mg/kg, route oral; conditions: plasma
In short: (§2)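 Rats given a single 10 mg/kg oral dose. Plasma sampled over 0–6 h for AUC and Cmax, with the time of Cmax recorded. Brain level (ng/g) and brain:plasma concentration ratio taken at 6 h.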

[3] = Cmax in rat at 10 mg/kg, po after 2 hrs; assay type: ADME, organism-based; parameters: dose 10 mg/kg, route oral; conditions: in vivo; in short: as §2
[4] = Selectivity ratio of drug level in brain to plasma in rat at 10 mg/kg, po after 6 hrs; assay type: ADME, organism-based; parameters: dose 10 mg/kg, route oral; conditions: read-out: BPR; in short: as §2
[5] = Drug level in rat brain at 10 mg/kg, po after 6 hrs; assay type: ADME, organism-based; parameters: dose 10 mg/kg, route oral; conditions: read-out: Drug uptake; in short: as §2
Brain = assay: Drug level in rat brain at 30 mg/kg, po; conditions: in vivo, read-out: Drug uptake
Plasma = assay: Drug level in rat plasma at 30 mg/kg, po; conditions: in vivo
Rattus norvegicus [6] = assay: Reduction in amyloid beta 42 level in rat CSF at 30 mg/kg, po; parameters: scale not given: the % may be the effect or the level left
Rattus norvegicus [7] = assay: Reduction in amyloid beta 42 level in rat CSF at 100 mg/kg, po; parameters: scale not given: the % may be the effect or the level left
[8] = AUC (0 to 6 hrs) in po dosed rat; assay type: ADME, organism-based; parameters: time < 6 hr, route oral; conditions: plasma; in short: as §2
Mus musculus [9] = assay: Reduction in amyloid beta 42 level in transgenic CRND8 mouse plasma at 30 mg/kg, po; assay type: functional; parameters: scale not given: the % may be the effect or the level left
In short: (§3)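 CRND8 transgenic mice dosed orally at 30 mg/kg. Plasma Aβ42 and total Aβ sampled 3 h after dosing.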

Mus musculus [10] = assay: Reduction in total amyloid beta level in CRND8 transgenic mouse plasma at 30 mg/kg, po; assay type: functional; parameters: scale not given: the % may be the effect or the level left; in short: as §3
Mus musculus [11] = assay: Reduction in amyloid beta 42 level in CRND8 transgenic mouse cortical at 30 mg/kg, po; assay type: functional; parameters: scale not given: the % may be the effect or the level left
[12] = Cmax in rat at 10 mg/kg, po after 1 hr; assay type: ADME, organism-based; parameters: dose 10 mg/kg, route oral; conditions: in vivo; in short: as §2
Rattus norvegicus [13] = assay: Reduction in amyloid beta 42 level in po dosed rat CSF; parameters: scale not given: the % may be the effect or the level left

Structure (SMILES)	IC50 (Gamma-secretase) [nM]	Ratio [1]	further results
CCN1CCCC(c2ccc(F)cc2)N2C(=O)/C(=C/c3ccc(-n4cnc(C)c4)c(OC)c3)N=C12 (racemic) [listing 1 of 2 here]	117	–	–
COc1cc(/C=C2\NC(=O)N([C@H](C)c3ccc(F)cc3)C2=O)ccc1-n1cnc(C)c1	3500	–	–
COc1cc(/C=C2\N=C(N)N([C@H](C)c3ccc(F)cc3)C2=O)ccc1-n1cnc(C)c1	94	65	–
COc1cc(/C=C2\N=C(N3CCCC3)N([C@@H](C)c3ccc(F)cc3)C2=O)ccc1-n1cnc(C)c1	671	32	–
CCNC1=N/C(=C\c2ccc(-n3cnc(C)c3)c(OC)c2)C(=O)N1[C@@H](C)c1ccc(F)cc1	220	97	–
CCN1CC(c2ccc(F)cc2)N2C(=O)/C(=C/c3ccc(-n4cnc(C)c4)c(OC)c3)N=C12 (single isomer, unassigned; (-))	56	159	–
COc1cc(/C=C2\N=C(NCCCO)N([C@@H](C)c3ccc(F)cc3)C2=O)ccc1-n1cnc(C)c1	163	141	–
COc1cc(/C=C2\N=C(NCCO)N([C@@H](C)c3ccc(F)cc3)C2=O)ccc1-n1cnc(C)c1	218	79	–
COc1cc(/C=C2\N=C3NCC(c4ccc(F)cc4)N3C2=O)ccc1-n1cnc(C)c1 (racemic)	135	117	–
CCNC1=N/C(=C\c2ccc(-n3cnc(C)c3)c(OC)c2)C(=O)N1Cc1ccc(F)cc1	72	104	–
COc1cc(/C=C2\N=C(NCCO)N([C@H](C)c3ccc(F)cc3)C2=O)ccc1-n1cnc(C)c1	63	27	–
CNC1=N/C(=C\c2ccc(-n3cnc(C)c3)c(OC)c2)C(=O)N1[C@@H](C)c1ccc(F)cc1	411	25	–
CCCCNC1=N/C(=C\c2ccc(-n3cnc(C)c3)c(OC)c2)C(=O)N1[C@H](C)c1ccc(F)cc1	92	42	–
COc1cc(/C=C2\N=C(N)N([C@H](CCO)c3ccc(F)cc3)C2=O)ccc1-n1cnc(C)c1	229	87	–
CCNC1=N/C(=C\c2ccc(-n3cnc(C)c3)c(OC)c2)C(=O)N1[C@H](CCO)c1ccc(F)cc1	171	117	–
CCN1CCCC(c2ccc(F)cc2)N2C(=O)/C(=C/c3ccc(-n4cnc(C)c4)c(OC)c3)N=C12 (single isomer, unassigned; (-)) [listing 1 of 2 here]	–	215	–
CCN1CCC(c2ccc(F)cc2)N2C(=O)/C(=C/c3ccc(-n4cnc(C)c4)c(OC)c3)N=C12 (single isomer, unassigned; (+))	85	71	–
COc1cc(/C=C2\N=C(NCC3CC3)N([C@H](C)c3ccc(F)cc3)C2=O)ccc1-n1cnc(C)c1	158	68	–
CCN1CCCC(c2ccc(F)cc2)N2C(=O)/C(=C/c3ccc(-n4cnc(C)c4)c(OC)c3)N=C12 (racemic) [listing 2 of 2 here]	–	169	–
CCCCNC1=N/C(=C\c2ccc(-n3cnc(C)c3)c(OC)c2)C(=O)N1Cc1ccc(F)cc1	85	70	AUC(0-t) at 6 h [2]: 10 µM·h; Cmax [3]: 2300 nM; Kp at 6 h [4]: 0.7; concentration at 6 h [5]: 449 ng/g; concentration (Brain): 5.9 µM; concentration (Plasma): 7.1 µM; Activity (Rattus norvegicus [6]): 10%; Activity (Rattus norvegicus [7]): 38%
COC1=N/C(=C\c2ccc(-n3cnc(C)c3)c(OC)c2)C(=O)N1[C@@H](C)c1ccc(F)cc1	864	23	–

Structure (SMILES)	IC50 (Gamma-secretase) [nM]	Ratio [1]	further results
COc1cc(/C=C2\CCCN([C@@H](C)c3ccc(F)cc3)C2=O)ccc1-n1cnc(C)c1	–	–	AUC(0-t) at 6 h [8]: 60.4 µM·h
COc1cc(/C=C2\N=C(N)N([C@H](CO)c3ccc(F)cc3)C2=O)ccc1-n1cnc(C)c1	139	113	–
CCNC1=N/C(=C\c2ccc(-n3cnc(C)c3)c(OC)c2)C(=O)N1[C@H](C)c1ccc(F)cc1	88	159	Activity (Mus musculus [9]): 80%; Activity (Mus musculus [10]): 10%; Activity (Mus musculus [11]): 12%; AUC(0-t) at 6 h [2]: 10.1 µM·h; Cmax [3]: 2300 nM; Kp at 6 h [4]: 1.3; concentration at 6 h [5]: 914 ng/g
COc1cc(/C=C2\N=C(N)N(Cc3ccc(F)cc3)C2=O)ccc1-n1cnc(C)c1	144	139	–
COCCNC1=N/C(=C\c2ccc(-n3cnc(C)c3)c(OC)c2)C(=O)N1[C@@H](C)c1ccc(F)cc1	301	66	–
COc1cc(/C=C2\N=C(N3CCCCC3)N([C@@H](C)c3ccc(F)cc3)C2=O)ccc1-n1cnc(C)c1	955	21	–
CCCCNC1=N/C(=C\c2ccc(-n3cnc(C)c3)c(OC)c2)C(=O)N1[C@@H](C)c1ccc(F)cc1	258	78	–
COc1cc(/C=C2\N=C(N)N([C@@H](C)c3ccc(F)cc3)C2=O)ccc1-n1cnc(C)c1	322	55	–
COc1cc(/C=C2\N=C(NCCCO)N([C@H](C)c3ccc(F)cc3)C2=O)ccc1-n1cnc(C)c1	111	153	–
COc1cc(/C=C2\NC(=O)N([C@@H](C)c3ccc(F)cc3)C2=O)ccc1-n1cnc(C)c1	163	141	–
CCN1CCCC(c2ccc(F)cc2)N2C(=O)/C(=C/c3ccc(-n4cnc(C)c4)c(OC)c3)N=C12 (single isomer, unassigned; (-)) [listing 2 of 2 here]	73	–	AUC(0-t) at 6 h [2]: 16.9 µM·h; Kp at 6 h [4]: 0.3; concentration at 6 h [5]: 275 ng/g; Cmax [12]: 4.2 µM; Activity (Rattus norvegicus [13]): 8%
COc1cc(Cc2c[nH]c(=N)n([C@@H](C)c3ccc(F)cc3)c2=O)ccc1-n1cnc(C)c1	446	–	–
COc1cc(/C=C2\N=C3NCCC(c4ccc(F)cc4)N3C2=O)ccc1-n1cnc(C)c1 (single isomer, unassigned; (+))	106	188	–
COc1cc(/C=C2\N=C(NCC3CC3)N([C@@H](C)c3ccc(F)cc3)C2=O)ccc1-n1cnc(C)c1	250	71	–
CCNC1=N/C(=C\c2ccc(-n3cnc(C)c3)c(OC)c2)C(=O)N1[C@H](CO)c1ccc(F)cc1	91	200	–
COc1cc(/C=C2/C(=O)N([C@@H](C)c3ccc(F)cc3)C(=N)NC2(C)C)ccc1-n1cnc(C)c1	> 20000	–	–
COc1cc([C@H](O)C2CNC(=N)N([C@@H](C)c3ccc(F)cc3)C2=O)ccc1-n1cnc(C)c1 (some centres undefined)	> 20000	–	–
COc1cc(/C=C2\N=C(NC3CC3)N([C@@H](C)c3ccc(F)cc3)C2=O)ccc1-n1cnc(C)c1	287	136	–
COc1cc(/C=C2\N=C3NCCCC(c4ccc(F)cc4)N3C2=O)ccc1-n1cnc(C)c1 (racemic)	503	40	–
COc1cc(/C=c2/c(=O)n([C@@H](C)c3ccc(F)cc3)c3n2CCCN=3)ccc1-n1cnc(C)c1	7100	–	–
COCCCNC1=N/C(=C\c2ccc(-n3cnc(C)c3)c(OC)c2)C(=O)N1[C@@H](C)c1ccc(F)cc1	287	70	–
